Source: ChEMBL document CHEMBL5252546, “Salutaxel, a Conjugate of Docetaxel and a Muramyl Dipeptide (MDP) Analogue, Acts as Multifunctional Prodrug That Inhibits Tumor Growth and Metastasis” (J Med Chem, 2018)
The source made the active and inactive calls. The rule behind the calls is not given here.

Tests used:
[1] = tested on: 4T1; experiment: Antitumor activity against mouse 4T1 cells implanted in BALB/c mouse assessed as increase in lung NOD1 expression level at 5 to 20 mg/kg,iv administrated once per week for 4 weeks by western blot assay; assay type: functional, organism-based; conditions: dose 5-20 mg/kg
In short: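 4T1 fat-pad model in BALB/c mice, iv once weekly for 4 weeks; MMP9, MMP2 and NOD1 in spleen, lung and tumour by western blot, β-actin loading control; bands averaged over five mice per group, representative of two independent experiments.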

[2] = Toxicity in Beagle dog assessed as effect on gastrointestinal tract at 3 to 18 mg/kg,iv measured upto 24 hrs; assay type: organism-based, Canis lupus familiaris; conditions: in vivo, dose 3-18 mg/kg
[3] = Drug metabolism in rat urine assessed as metabolite MDA-205 formation at 4 mg/kg,iv measured after 24 hrs; assay type: ADME, organism-based; conditions: in vivo
[4] = tested on: SF-295; experiment: Antiproliferative activity against human SF-295 cells assessed inhibition of cell growth incubated for 72 hrs by SRB assay; assay type: functional, cell-based; conditions: SF-295, 72 h
[5] = AUC (0-infinity) in female Beagle dog at 4 mg/kg,iv measured upto 24 hrs; assay type: ADME, organism-based, Canis lupus familiaris; design: dose 4 mg/kg, time < 24 hrs, route iv; conditions: in vivo
In short: (§1)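 Single iv dose: rats 2, 4 or 8 mg/kg by intravenous injection; Beagle dogs 1, 2 or 4 mg/kg by intravenous infusion. Plasma concentration–time data were analysed by sex and pooled. Reported parameters: Cmax, Tmax, AUC0−t, AUC0−∞, MRT0−∞, t1/2, CL, Vss, given as mean ± SD.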

[6] = tested on: NCI-H23; experiment: Antiproliferative activity against human NCI-H23 cells assessed inhibition of cell growth incubated for 72 hrs by SRB assay; assay type: functional, cell-based; conditions: NCI-H23, 72 h
[7] = Tmax in female Beagle dog at 1 mg/kg,iv measured upto 24 hrs; assay type: ADME, organism-based, Canis lupus familiaris; conditions: in vivo
[8] = AUC (0-t) in rat at 2 mg/kg,iv measured upto 24 hrs; assay type: ADME, organism-based; design: dose 2 mg/kg, time < 24 hrs, route iv; conditions: in vivo; in short: as §1
[9] = Toxicity in BALB/c mouse xenografted with human A549/Taxol cells assessed as side effects at 10 mg/kg,iv administrated once per week for 3 weeks; assay type: organism-based, A549/TR; conditions: in vivo, 504 h
[10] = MRT (0 to infinity) in Beagle dog at 2 mg/kg,iv measured upto 24 hrs; assay type: ADME, organism-based, Canis lupus familiaris; conditions: in vivo
[11] = Volume of distribution at steady state in male Beagle dog at 2 mg/kg,iv measured upto 24 hrs; assay type: ADME, organism-based, Canis lupus familiaris; conditions: in vivo, read-out: Vdss
[12] = Toxicity in BALB/c mouse xenografted with mouse 4T1 cells assessed as decrease in body weight at 10 mg/kg,iv administrated with doxorubicin combination once per week for 4 weeks; assay type: organism-based; conditions: in vivo, 672 h
[13] = AUC (0-infinity) in male rat at 8 mg/kg,iv measured upto 24 hrs; assay type: ADME, organism-based; design: dose 8 mg/kg, time < 24 hrs, route iv; conditions: in vivo; in short: as §1
[14] = Clearance in male rat at 4 mg/kg,iv measured upto 24 hrs; assay type: ADME, organism-based; conditions: in vivo
In short: (§2)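 Rats were given a single iv injection at 2, 4 or 8 mg/kg. Plasma parent drug and released docetaxel were followed over time. Cmax, Tmax, AUC, MRT, t1/2, CL and Vss were reported for males, females and all animals combined.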

[15] = Clearance in female Beagle dog at 1 mg/kg,iv measured upto 24 hrs; assay type: ADME, organism-based, Canis lupus familiaris; conditions: in vivo
In short: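 Beagle dogs were given a single iv infusion at 1, 2 or 4 mg/kg. Plasma parent drug and released docetaxel were followed over time. Cmax, Tmax, AUC, MRT, t1/2, CL and Vss were reported by sex and for all dogs combined.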

[16] = MRT (0 to infinity) in male rat at 8 mg/kg,iv measured upto 24 hrs; assay type: ADME, organism-based; conditions: in vivo
[17] = Tmax in female Beagle dog at 2 mg/kg,iv measured upto 24 hrs; assay type: ADME, organism-based, Canis lupus familiaris; conditions: in vivo
[18] = Clearance in female rat at 8 mg/kg,iv measured upto 24 hrs; assay type: ADME, organism-based; conditions: in vivo; in short: as §2
[19] = Stability in dog plasma assessed as compound remaining at 40 uM incubated for 6 hrs; assay type: ADME, cell-free, Canis lupus familiaris
[20] = tested on: 4T1; experiment: Antitumor activity against mouse 4T1 cells xenografted with BALB/c mouse assessed as inhibition of tumor growth at 5 to 20 mg/kg,iv administrated once per week for 4 weeks; assay type: functional, organism-based; conditions: dose 5-20 mg/kg
In short: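 4T1 cells injected into the mammary fat pad of BALB/c mice; iv saline vehicle or 5, 10 or 20 mg/kg once weekly for 4 weeks; body weight, tumour volume, tumour weight, lung metastatic nodule count and metastasis score recorded; n = 10, mean ± SEM, ANOVA and Student's t test.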

[21] = tested on: 4T1; experiment: Antitumor activity against mouse 4T1 cells implanted in BALB/c mouse assessed as decrease in spleen MDSC cells at 10 mg/kg,iv measured after 28 days (reference value: 38%); assay type: functional; design: scale not given: the % may be the effect or the level left; conditions: time 28 day
[22] = Toxicity in BALB/c mouse xenografted with human NCI-H1975 cells assessed as body weight loss at 5.7 mg/kg,iv administrated once per week for 3 weeks; assay type: organism-based; conditions: in vivo, 504 h
In short: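 Nude BALB/c nu/nu mice received subcutaneous human tumour cells into the right flank. Dosing started at mean tumour volume of 100–120 mm3, iv once weekly for 3 weeks; the taxane arm was an equimolar control. Body weight and overt side effects were monitored. Mean ± SEM, n = 8.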

[23] = MRT in mouse tumor implanted with mouse 4T1 cells at 5.7 mg/kg,iv measured upto 72 hrs; assay type: ADME, organism-based, Neoplasm
[24] = tested on: 4T1; experiment: Antitumor activity against mouse 4T1 cells implanted in BALB/c mouse assessed as decrease in spleen MDSC cells at 5.7 mg/kg,iv measured after 28 days (reference value: 38%); assay type: functional; design: scale not given: the % may be the effect or the level left; conditions: time 28 day
In short: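 Splenocytes taken from 4T1 fat-pad tumor-bearing BALB/c mice after 28 days of tumor growth with weekly iv dosing. Cells stained with anti-CD11b PE and anti-Gr-1 FITC, and the Gr-1+CD11b+ percentage scored by flow cytometry. Eight mice per treated group, five naive. Mean ± SEM.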

[25] = tested on: 4T1; experiment: Antitumor activity against mouse 4T1 cells xenografted with BALB/c mouse assessed as decrease in tumor weight at 5.7 mg/kg,iv administrated once per week for 4 weeks; assay type: functional, organism-based
In short: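 4T1 cells injected into mammary fat pads of BALB/c mice. Dosing iv once per week for 4 weeks, saline vehicle; single-agent arms were given alone or with the peptide component (5b or 6). Endpoints were body weight, tumour volume, tumour weight, lung metastatic nodule count and lung metastasis score. Mean ± SEM, n = 10; ANOVA and Student's t test.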

[26] = tested on: 4T1; experiment: Antitumor activity against mouse 4T1 cells implanted in BALB/c mouse assessed as decrease in spleen MMP2 expression level at 5.7 mg/kg,iv administrated once per week for 4 weeks in presence of compound 5b by western blot assay; assay type: functional, organism-based
In short: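 4T1 cells injected into mammary fat pads of BALB/c mice. Saline vehicle or test article given iv once weekly for 4 weeks. Spleen, lung and tumor lysates immunoblotted for MMP2/MMP9 with β-actin as loading control. Bands averaged over five mice per group, representative of two independent experiments.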

[27] = tested on: 4T1; experiment: Antitumor activity against mouse 4T1 cells implanted in BALB/c mouse assessed as increase in tumor NOD1 expression level at 5.7 mg/kg,iv administrated once per week for 4 weeks in presence of compound 5b by western blot assay; assay type: functional, organism-based
In short: (§3)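 Tumour-bearing BALB/c mice (4T1 cells into mammary fat pad) given iv saline vehicle or test agents once weekly for 4 weeks. Tumours excised and probed by western blot for MMP9, MMP2 and NOD1, β-actin as loading control. Bands averaged over five mice per group; representative of two independent experiments.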

[28] = tested on: 4T1; experiment: Antitumor activity against mouse 4T1 cells implanted in BALB/c mouse assessed as increase in tumor NOD1 expression level at 5.7 mg/kg,iv administrated once per week for 4 weeks in presence of MDA-205 by western blot assay; assay type: functional, organism-based; in short: as §3

CC(=O)O[C@@]12CO[C@@H]1C[C@H](O)[C@@]1(C)C(=O)[C@H](O)C3=C(C)[C@@H](OC(=O)[C@H](OC(=O)CCC(=O)NCCCC[C@H](NC(=O)CC[C@@H](NC(=O)[C@H](C)NC(=O)/C=C/c4ccc(F)cc4Cl)C(N)=O)C(=O)O)[C@@H](NC(=O)OC(C)(C)C)c4ccccc4)C[C@@](O)([C@@H](OC(=O)c4ccccc4)[C@H]21)C3(C)C
Activity [1]: Active
Activity [2]: Toxic
Drug metabolism [3]: Metabolite_Detected
IC50 [4]: 0.0163 µM
AUC(0-inf) [5]: 20.3 µg·h/mL
IC50 [6]: 0.0163 µM
Tmax [7]: 30 min
AUC(0-t) at 24 h [8]: 5.2 µg·h/mL
Activity [9]: Non-Toxic
MRT inf [10]: 14.2 min
Vd [11]: 0.09 L/kg
Activity [12]: Toxic
AUC(0-inf) [13]: 52.8 µg·h/mL
clearance [14]: 0.197 L/h/kg
clearance [15]: 0.672 L/h/kg
MRT inf [16]: 37.9 min
Tmax [17]: 30 min
clearance [18]: 0.203 L/h/kg
Stability [19]: Stable
inhibition [20]: Dose-Dependent Effect
Activity [21]: 20.2%

CC(=O)O[C@@]12CO[C@@H]1C[C@H](O)[C@@]1(C)C(=O)[C@H](O)C3=C(C)[C@@H](OC(=O)[C@H](O)[C@@H](NC(=O)OC(C)(C)C)c4ccccc4)C[C@@](O)([C@@H](OC(=O)c4ccccc4)[C@H]21)C3(C)C [DOCETAXEL ANHYDROUS]
Activity [22]: Non-Toxic
MRT [23]: 73.3 h
Activity [24]: 36.4%
Activity [25]: Active
Activity [26]: inactive
Activity [27]: inactive
Activity [28]: inactive
